Columns and labels:
[1] = system: RIF; assay: Photosensitizing activity in ABCG2-expressing mouse RIF cells assessed as induction STAT3 covalent cross linking pretreated for 4 hrs followed by irradiation exposure to 665 nm light at 3 J/cm2 by Western blotting; assay type: functional, cell-based
In short: (§1)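 Cells incubated 4 h with PS at indicated concentrations in 10% FCS medium, exposed to 665 nm light at 3 J/cm², extracted immediately. STAT-3 cross-linked product detected by Western blot, relative level by densitometry.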

[2] = Photocytotoxicity against ABCG2-expressing mouse RIF cells xenografted in C3H mouse assessed as tumor control at 0.47 umol/kg, iv followed by exposure to irradiation at 48 J/cm2 relative to control; assay type: functional
In short: (§2)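 Mice bearing shoulder tumours (C3H/RIF, BALB/c/Colon26) injected intravenously at 0.47 μmol/kg. Tumours irradiated with 665 nm laser 24 h later at 135 J/cm², 75 mW/cm² or 48 J/cm², 7 mW/cm². Tumour volume by calipers, V=(L×W²)×0.5. Groups of 5–10 mice; curves compared by Cox–Mantel test.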

[3] = Partition coefficient, log P of the compound; assay type: physicochemical; conditions: octanol/water
[4] = Drug uptake in ABCG2-expressing mouse RIF cells assessed as increase in mitochondrial localization at 3 uM for 24 hrs in presence of 10% FCS by fluorescence microscopy; assay type: ADME, cell-based; conditions: 2 µM, in the assay text read “2 uM” for “3 uM”
In short: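 RIF cells grown on poly-L-lysine-coated coverslips, co-incubated with PS and organelle trackers in 10% FCS medium for 3–4 h or 24 h, PBS-washed, imaged at 40× by inverted fluorescence microscopy. Trackers: MitoTracker Green 1 μM 1 h (mitochondria); LysoTracker Green 0.5 μM 0.5 h or 0.1 μm Fluospheres overnight (lysosomes); Bodipy C5 ceramide–albumin 5 μM (Golgi).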

[5] = system: Colon 26; assay: Photocytotoxicity against ABCG2-deficient mouse Colon 26 cells xenografted in BALB/c mouse assessed as tumor control at 0.47 umol/kg, iv followed by exposure to irradiation at 48 J/cm2 relative to control; assay type: functional; in short: as §2
[6] = system: Colon 26; assay: Photosensitizing activity in ABCG2-deficient mouse Colon 26 cells assessed as induction STAT3 covalent cross linking pretreated for 4 hrs followed by irradiation exposure to 665 nm light at 3 J/cm2 by Western blotting; assay type: functional, cell-based; in short: as §1
[7] = Photocytotoxicity against ABCG2-expressing mouse RIF cells xenografted in C3H mouse assessed as tumor control at 0.47 umol/kg, iv followed by exposure to irradiation at 135 J/cm2 relative to control; assay type: functional; in short: as §2
[8] = system: Mus musculus; assay: Skin toxicity in ABCG2-expressing mouse RIF cells xenografted in irradiation exposed C3H mouse assessed as foot response after 24 to 96 hrs; assay type: organism-based; conditions: in vivo

CCCCCCOC(C)c1c(C)c2cc3nc(c4c5[nH]c(cc6nc(cc1[nH]2)C(C)=C6CC)c(C)c5C(=O)C4)[C@@H](CCC(=O)O)[C@@H]3C (stereo partly drawn) [HPPH]
Activity [1]: Dose-dependent effect
Activity [2]: 40%
logP [3]: 6
Drug uptake [4]: Active
Activity [5]: 30%
Activity [6]: Dose-dependent effect
Activity [7]: 50%
Activity [8]: Toxic

From ChEMBL document CHEMBL1137774, “Conjugation of 2-(1'-hexyloxyethyl)-2-devinylpyropheophorbide-a (HPPH) to carbohydrates changes its subcellular distribution and enhances photodynamic activity in vivo” (J Med Chem, 2009)
